Values belong to the molecule of their own block, whether it stands above or below them.
How the values were obtained:
Mus musculus [1] = test: Biodistribution of intravenously injected [82Br]-labeled compound in blood of BDF1 female mice bearing subcutaneous Lewis lung carcinoma after 0.25 hours; assay type: ADME, organism-based; conditions: in vivo, iv
Outline: (§1)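 82Br-labeled nucleoside given intravenously to female BDF1 mice bearing subcutaneous Lewis lung carcinoma, at 47-130 μg carrying 20-60 kBq. Mice sacrificed at each time point. Wet-weighed tissues γ-counted. Values are percent injected dose per gram wet tissue, mean ± SD, n = 6.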

Mus musculus [2] = test: Biodistribution of intravenously injected [82Br]-labeled compound in skin of BDF1 female mice bearing subcutaneous Lewis lung carcinoma after 4 hours; assay type: ADME, organism-based, Zone of skin; conditions: in vivo, iv
Outline: (§2)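 Female BDF1 mice with subcutaneous Lewis lung carcinoma given an iv injection of [82Br]-labelled nucleoside, 47-130 μg carrying 20-60 kBq 82Br. Tissues were excised, weighed wet and γ-counted. Values are percent injected dose per gram of wet tissue, mean ± standard deviation of six animals, with organ-to-tumour ratios derived.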

Mus musculus [3] = test: Biodistribution of intravenously injected [82Br]-labeled compound in gut of BDF1 female mice bearing subcutaneous Lewis lung carcinoma after 24 hours; assay type: ADME, organism-based; conditions: in vivo, iv; outline: as §2
Mus musculus [4] = test: Biodistribution of intravenously injected [82Br]-labeled compound in kidney of BDF1 female mice bearing subcutaneous Lewis lung carcinoma after 0.25 hours; assay type: ADME, organism-based; conditions: in vivo, iv; outline: as §2
Mus musculus [5] = test: Biodistribution of intravenously injected [82Br]-labeled compound in muscle of BDF1 female mice bearing subcutaneous Lewis lung carcinoma after 4 hours; assay type: ADME, organism-based, Muscle tissue; conditions: in vivo, iv; outline: as §2
Mus musculus [6] = test: Biodistribution of intravenously injected [82Br]-labeled compound in gut of BDF1 female mice bearing subcutaneous Lewis lung carcinoma after 0.50 hours; assay type: ADME, organism-based; conditions: in vivo, iv, 0.5 h; outline: as §1
Mus musculus [7] = test: Biodistribution of intravenously injected [82Br]-labeled compound in bone of BDF1 female mice bearing subcutaneous Lewis lung carcinoma after 2 hours; assay type: ADME, organism-based, Bone element; conditions: in vivo, iv; outline: as §1
Mus musculus [8] = test: Biodistribution of intravenously injected [82Br]-labeled compound in liver of BDF1 female mice bearing subcutaneous Lewis lung carcinoma after 24 hours; assay type: ADME, organism-based; conditions: in vivo, iv; outline: as §2
Mus musculus [9] = test: Biodistribution of intravenously injected [82Br]-labeled compound in blood of BDF1 female mice bearing subcutaneous Lewis lung carcinoma after 8 hours; assay type: ADME, organism-based; conditions: in vivo, iv; outline: as §1
Mus musculus [10] = test: Biodistribution of intravenously injected [82Br]-labeled compound in tumor of BDF1 female mice bearing subcutaneous Lewis lung carcinoma after 8 hours; assay type: ADME, organism-based; conditions: in vivo, iv
Mus musculus [11] = test: Biodistribution of intravenously injected [82Br]-labeled compound in bone of BDF1 female mice bearing subcutaneous Lewis lung carcinoma after 4 hours; assay type: ADME, organism-based, Bone element; conditions: in vivo, iv; outline: as §1
Mus musculus [12] = test: Biodistribution of intravenously injected [82Br]-labeled compound in liver of BDF1 female mice bearing subcutaneous Lewis lung carcinoma after 8 hours; assay type: ADME, organism-based; conditions: in vivo, iv; outline: as §2
Mus musculus [13] = test: Biodistribution of intravenously injected [82Br]-labeled compound in liver of BDF1 female mice bearing subcutaneous Lewis lung carcinoma after 2 hours; assay type: ADME, organism-based; conditions: in vivo, iv; outline: as §2
Mus musculus [14] = test: Biodistribution of intravenously injected [82Br]-labeled compound in heart of BDF1 female mice bearing subcutaneous Lewis lung carcinoma after 0.25 hours; assay type: ADME, organism-based; conditions: in vivo, iv; outline: as §2
Mus musculus [15] = test: Biodistribution of intravenously injected [82Br]-labeled compound in stomach of BDF1 female mice bearing subcutaneous Lewis lung carcinoma after 2 hours; assay type: ADME, organism-based; conditions: in vivo, iv
Mus musculus [16] = test: Biodistribution of intravenously injected [82Br]-labeled compound in blood of BDF1 female mice bearing subcutaneous Lewis lung carcinoma after 1 hours; assay type: ADME, organism-based; conditions: in vivo, iv; outline: as §1
Mus musculus [17] = test: Biodistribution of intravenously injected [82Br]-labeled compound in kidney of BDF1 female mice bearing subcutaneous Lewis lung carcinoma after 24 hours; assay type: ADME, organism-based; conditions: in vivo, iv; outline: as §2
Mus musculus [18] = test: Biodistribution of intravenously injected [82Br]-labeled compound in gut of BDF1 female mice bearing subcutaneous Lewis lung carcinoma after 8 hours; assay type: ADME, organism-based; conditions: in vivo, iv; outline: as §2
Mus musculus [19] = test: Biodistribution of intravenously injected [131I]-labeled compound in skin of BDF1 female mice bearing subcutaneous Lewis lung carcinoma after 0.50 hours; assay type: ADME, organism-based, Zone of skin; conditions: in vivo, iv, 0.5 h
Outline: (§3)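 Female BDF1 mice with subcutaneous Lewis lung carcinoma given i.v. 0.5-1.8 μg of 131I-labeled nucleoside (55-110 kBq). Killed at set times. Tissues weighed wet and γ-counted. Radioactivity expressed as percent injected dose per gram wet tissue, mean ± SD of six animals.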

Mus musculus [20] = test: Biodistribution of intravenously injected [131I]-labeled compound in gut of BDF1 female mice bearing subcutaneous Lewis lung carcinoma after 0.25 hours; assay type: ADME, organism-based; conditions: in vivo, iv
Outline: (§4)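 Female BDF1 mice bearing subcutaneous Lewis lung carcinoma received a single intravenous dose of 0.5-1.8 μg of the 131I-labeled nucleoside (55-110 kBq). They were sacrificed at set times, and tissues were weighed wet and γ-counted. Activity is expressed as percent of injected dose per gram of wet tissue, given as mean ± standard deviation for six animals.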

Mus musculus [21] = test: Biodistribution of intravenously injected [131I]-labeled compound in muscle of BDF1 female mice bearing subcutaneous Lewis lung carcinoma after 8 hours; assay type: ADME, organism-based, Muscle tissue; conditions: in vivo, iv; outline: as §3
Mus musculus [22] = test: Biodistribution of intravenously injected [131I]-labeled compound in heart of BDF1 female mice bearing subcutaneous Lewis lung carcinoma after 8 hours; assay type: ADME, organism-based; conditions: in vivo, iv; outline: as §4
Mus musculus [23] = test: Biodistribution of intravenously injected [131I]-labeled compound in muscle of BDF1 female mice bearing subcutaneous Lewis lung carcinoma after 1 hours; assay type: ADME, organism-based, Muscle tissue; conditions: in vivo, iv; outline: as §3
Mus musculus [24] = test: Biodistribution of intravenously injected [131I]-labeled compound in skin of BDF1 female mice bearing subcutaneous Lewis lung carcinoma after 0.25 hours; assay type: ADME, organism-based, Zone of skin; conditions: in vivo, iv; outline: as §3
Mus musculus [25] = test: Biodistribution of intravenously injected [131I]-labeled compound in stomach of BDF1 female mice bearing subcutaneous Lewis lung carcinoma after 0.25 hours; assay type: ADME, organism-based; conditions: in vivo, iv; outline: as §3
Mus musculus [26] = test: Biodistribution of intravenously injected [131I]-labeled compound in liver of BDF1 female mice bearing subcutaneous Lewis lung carcinoma after 8 hours; assay type: ADME, organism-based; conditions: in vivo, iv; outline: as §4
Mus musculus [27] = species: Mus musculus; test: Urinary iodide observed in BDF1 female mice bearing lewis lung tumor after 24 hr of injected [131I]-compound; assay type: functional, tissue-based; conditions: Urine
Mus musculus [28] = test: Biodistribution of intravenously injected [131I]-labeled compound in blood of BDF1 female mice bearing subcutaneous Lewis lung carcinoma after 24 hours; assay type: ADME, organism-based; conditions: in vivo, iv; outline: as §4
Mus musculus [29] = species: Mus musculus; test: Urinary [131I]- compound observed in BDF1 female mice bearing lewis lung tumor after 2-3 hr of injected [131I]-compound; assay type: functional, tissue-based; conditions: Urine
Mus musculus [30] = test: Biodistribution of intravenously injected [131I]-labeled compound in gut of BDF1 female mice bearing subcutaneous Lewis lung carcinoma after 0.50 hours; assay type: ADME, organism-based; conditions: in vivo, iv, 0.5 h; outline: as §4
Mus musculus [31] = test: Biodistribution of intravenously injected [131I]-labeled compound in tumor of BDF1 female mice bearing subcutaneous Lewis lung carcinoma after 24 hours; assay type: ADME, organism-based; conditions: in vivo, iv; outline: as §3
Mus musculus [32] = species: Mus musculus; test: Urinary [131I]5-iodouracil observed in BDF1 female mice bearing lewis lung tumor after 24 hr of injected [131I]-compound; assay type: functional, tissue-based; conditions: Urine
Mus musculus [33] = test: Biodistribution of intravenously injected [131I]-labeled compound in heart of BDF1 female mice bearing subcutaneous Lewis lung carcinoma after 0.50 hours; assay type: ADME, organism-based; conditions: in vivo, iv, 0.5 h; outline: as §4
Mus musculus [34] = test: Biodistribution of intravenously injected [131I]-labeled compound in muscle of BDF1 female mice bearing subcutaneous Lewis lung carcinoma after 0.25 hours; assay type: ADME, organism-based, Muscle tissue; conditions: in vivo, iv; outline: as §4
Mus musculus [35] = test: Biodistribution of intravenously injected [131I]-labeled compound in stomach of BDF1 female mice bearing subcutaneous Lewis lung carcinoma after 8 hours; assay type: ADME, organism-based; conditions: in vivo, iv; outline: as §3
Mus musculus [36] = test: Biodistribution of intravenously injected [131I]-labeled compound in skin of BDF1 female mice bearing subcutaneous Lewis lung carcinoma after 8 hours; assay type: ADME, organism-based, Zone of skin; conditions: in vivo, iv; outline: as §3
Mus musculus [37] = test: Biodistribution of intravenously injected [131I]-labeled compound in lung of BDF1 female mice bearing subcutaneous Lewis lung carcinoma after 8 hours; assay type: ADME, organism-based; conditions: in vivo, iv; outline: as §4
Mus musculus [38] = test: Biodistribution of intravenously injected [131I]-labeled compound in bone of BDF1 female mice bearing subcutaneous Lewis lung carcinoma after 1 hours; assay type: ADME, organism-based, Bone element; conditions: in vivo, iv; outline: as §4

Injected dose/g (Mus musculus [1]): 2.68% | Injected dose/g (Mus musculus [2]): 0.31% | Injected dose/g (Mus musculus [3]): 0.22% | Injected dose/g (Mus musculus [4]): 7.69% | Injected dose/g (Mus musculus [5]): 0.12% | Injected dose/g (Mus musculus [6]): 0.72% | Injected dose/g (Mus musculus [7]): 0.26% | Injected dose/g (Mus musculus [8]): 0.18% | Injected dose/g (Mus musculus [9]): 0.72% | Injected dose/g (Mus musculus [10]): 0.46% | Injected dose/g (Mus musculus [11]): 0.17% | Injected dose/g (Mus musculus [12]): 0.28% | Injected dose/g (Mus musculus [13]): 0.32% | Injected dose/g (Mus musculus [14]): 1.61% | Injected dose/g (Mus musculus [15]): 0.52% | Injected dose/g (Mus musculus [16]): 0.78% | Injected dose/g (Mus musculus [17]): 0.36% | Injected dose/g (Mus musculus [18]): 0.33%
SMILES: O=c1[nH]c(=O)n([C@H]2O[C@@H](CO)[C@H](O)[C@H]2F)cc1Br

Injected dose/g (Mus musculus [19]): 3.8% | Injected dose/g (Mus musculus [20]): 3.1% | Injected dose/g (Mus musculus [21]): 0.7% | Injected dose/g (Mus musculus [22]): 1.6% | Injected dose/g (Mus musculus [23]): 2.3% | Injected dose/g (Mus musculus [24]): 5.2% | Injected dose/g (Mus musculus [25]): 3.7% | Injected dose/g (Mus musculus [26]): 1.4% | Injected dose/g (Mus musculus [28]): 0.16% | Injected dose/g (Mus musculus [30]): 2.8% | Injected dose/g (Mus musculus [31]): 0.08% | Injected dose/g (Mus musculus [33]): 6.4% | Injected dose/g (Mus musculus [34]): 2.5% | Injected dose/g (Mus musculus [35]): 5.3% | Injected dose/g (Mus musculus [36]): 2.1% | Injected dose/g (Mus musculus [37]): 2.6% | Injected dose/g (Mus musculus [38]): 1.5%
SMILES: O=c1[nH]c(=O)n([C@@H]2O[C@H](CO)[C@@H](O)[C@H]2F)cc1I
Radioactive constituents (Mus musculus [27]): 62.6% | Radioactive constituents (Mus musculus [29]): 82.8% | Radioactive constituents (Mus musculus [32]): 0%

— ChEMBL document CHEMBL1124493, “Synthesis and tumor uptake of 5-82Br- and 5-131I-labeled 5-halo-1-(2-fluoro-2-deoxy-beta-D-ribofuranosyl)uracils” (J Med Chem, 1989)
